Screening data as filed in PubChem.
HCV NS3 hel inh: inhibitors of Hepatitis C virus NS3 helicase. NS3 helicase DNA unwinding, Cy5 molecular beacon fluorescence. inhibition, % at 10.9 µM. 290,000 compounds, 0.56% hits;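 active means inhibition above the mean of all tested compounds plus 3 SD, set per campaign, cut at about 35% in these data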;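 further: 0% = DMSO wells and 100% = thioflavine S control wells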
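test system = hepatitis C virus NS3 helicase domain fragment enzyme | reagent = annealed dual-labelled DNA beacon duplex, ATP-started | times = 1 h at 25 °C | detection = Cy5 fluorescence, 0 and 60 min reads | read-out basis = percent inhibition from t60/t0 fluorescence ratio | control set = DMSO and thioflavine S | replication = one well per compound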
SUMO HTRF inh: blocks human SUMOylation mediated by UBC9 | 290,000 compounds, 0.36% hits | HTRF SUMOylation assay, SAE1/SAE2 + UBC9, in vitro | inhibition, % at 35 µM | AID 2006 | P63279; in the data active means inhibition above about 50%, passing the limit was not always enough
Target sequence (P63279 whole entry, looked up): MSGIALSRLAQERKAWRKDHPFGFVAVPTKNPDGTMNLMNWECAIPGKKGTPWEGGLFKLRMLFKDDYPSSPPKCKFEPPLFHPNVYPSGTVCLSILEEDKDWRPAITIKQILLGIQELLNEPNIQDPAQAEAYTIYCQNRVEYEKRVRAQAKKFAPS
IMP-1 inh: inhibitors of Pseudomonas aeruginosa IMP-1 metallo-beta-lactamase; purified IMP-1, nitrocefin hydrolysis, epi-absorbance fluorescence; inhibition, % at 5.6 µM; 290,000 compounds, 0.45% hits;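 active means inhibition above the mean plus 3 SD of all compounds in the same screening run, cut at about 4.5% in these data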;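 further: 0% = IMP-1 with DMSO and 100% = DMSO wells lacking enzyme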
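System: purified IMP-1 / Input: IMP-1 dispensed at 0.2 nM / Medium: 50 mM HEPES pH 7.1, 50 µM ZnSO4, 0.05% Brij 35 / Timing: 15 min enzyme–compound preincubation, then 25 min nitrocefin reaction, 25 °C / Technique: plate fluorescence quenching by hydrolysis product, ex 480/em 530 nm / Repeats: singlicate testing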
VIM-2 inh: inhibitors of Pseudomonas aeruginosa VIM-2 metallo-beta-lactamase; purified VIM-2, nitrocefin hydrolysis, epi-absorbance fluorescence; inhibition, % at 5.6 µM; 290,000 compounds, 0.89% hits;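 active means inhibition above the mean of all tested compounds plus 3 SD, cutoff set per screening run, cut at about 7.5% in these data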;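 further: red hydrolysis product quenches plate fluorescence so inhibitors raise well fluorescence; 0% = enzyme with DMSO and 100% = DMSO without enzyme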
DNA FID counter: fluorescent intercalator displacement, NS3 helicase counter-screen; DNA fluorescent intercalator displacement, fluorescence; inhibition, % at 7.9 µM; 290,000 compounds, 0.17% hits; AID 1845; in the data active means inhibition above about 37%;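 further: 0% = vehicle and 100% = reference compound; higher means more ethidium bromide displaced from hairpin DNA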
* hit, by the source's call. Sampled rows, rich in hits. Any-hit rate of the full collection: about 2.1%.

For CCC(=O)NC1=C(Cl)C(=O)C(NC(=O)CC)=C(Cl)C1=O the results were HCV NS3 hel inh 11, SUMO HTRF inh 76*, IMP-1 inh -8, VIM-2 inh 0 and DNA FID counter 4.
`C#CCOCCOCCOCCNc1nc(N2CCN(C(=O)[C@H](Cc3ccc(O)cc3)n3cc([C@@H](N)C(C)CC)nn3)CC2)nc(N2CCN(C(=O)[C@H](Cc3cc4ccccc4[nH]3)n3cc([C@@H](N)C(C)CC)nn3)CC2)n1` (stereo not given in full) gave HCV NS3 hel inh -31, SUMO HTRF inh -15, IMP-1 inh 1, VIM-2 inh 1 and DNA FID counter 51*.
Screening O=C1c2cccc3cccc(c23)C(=O)N1CCN1CCN(C(=S)Nc2ccccc2)CC1 returned HCV NS3 hel inh -3, SUMO HTRF inh 6, IMP-1 inh -3, VIM-2 inh 7.8* and DNA FID counter 11.
`Cc1ccc(O)c(N=Cc2cc(Cc3ccccc3)cc([N+](=O)[O-])c2O)c1` gave HCV NS3 hel inh 5, SUMO HTRF inh 31, IMP-1 inh 11*, VIM-2 inh -2 and DNA FID counter -10.
`Cc1cc(C)c(S(=O)(=O)/N=C2/C=C(Sc3ncn[nH]3)C(=O)c3ccccc32)cc1C` gave HCV NS3 hel inh 18, SUMO HTRF inh 90*, IMP-1 inh -3, VIM-2 inh -2 and DNA FID counter -5.
`Cc1ccc(NC(=S)Nc2cccc3cnccc23)cc1C` gave HCV NS3 hel inh 0, SUMO HTRF inh 96, IMP-1 inh 0, VIM-2 inh 0 and DNA FID counter -3.
O=C(CSc1n[nH]c(=O)[nH]c1=O)Nc1ccc(C(=O)O)cc1 was read as HCV NS3 hel inh 3, SUMO HTRF inh 4, IMP-1 inh 7.7*, VIM-2 inh 1 and DNA FID counter -6.
For COc1ccc(CN(CCC(c2ccccc2)c2ccco2)C(=O)c2ccco2)cc1 (stereo not given) the results were HCV NS3 hel inh 25, SUMO HTRF inh 15, IMP-1 inh 1, VIM-2 inh 3 and DNA FID counter -39.
CNC(=O)COc1ccc(-c2nn(C)c(=O)c3ccccc23)cc1 was read as HCV NS3 hel inh -3, SUMO HTRF inh 11, IMP-1 inh 1, VIM-2 inh 5 and DNA FID counter -6.
Screening COc1ccc(C(=O)Oc2ccc[nH]c2=O)cc1 returned HCV NS3 hel inh 2, SUMO HTRF inh 10, IMP-1 inh 0, VIM-2 inh 2 and DNA FID counter 5.
For Cc1cc(C)cc(NCc2cc3c(cc2[N+](=O)[O-])OCO3)c1 the results were HCV NS3 hel inh 27, SUMO HTRF inh 8, IMP-1 inh -3, VIM-2 inh -1 and DNA FID counter -8.
`COc1ccc(Cc2nnc(NC(=O)c3ccccc3F)s2)cc1OC` gave HCV NS3 hel inh -1, SUMO HTRF inh 93*, IMP-1 inh -2, VIM-2 inh -1 and DNA FID counter -21.
For COc1ccc2nc(SCC(=O)N3CCN(c4ccccc4F)CC3)c(C#N)cc2c1 the results were HCV NS3 hel inh 1, IMP-1 inh 0, VIM-2 inh 0 and DNA FID counter -6.
Screening CCCN1CCc2c(sc(NC(=O)c3ccc(S(=O)(=O)N4CCN(C(=O)OCC)CC4)cc3)c2C(N)=O)C1 returned HCV NS3 hel inh -59, SUMO HTRF inh 1, IMP-1 inh 2, VIM-2 inh 2 and DNA FID counter 0.
Cc1nc2ccccc2c2oc(C(=O)N3CCN(c4ccc([N+](=O)[O-])cc4)CC3)cc12 was read as HCV NS3 hel inh -5, SUMO HTRF inh -20, IMP-1 inh 2, VIM-2 inh -1 and DNA FID counter 1.
For CCN1CCN(C(=O)c2ccc3c(Cl)c4c(nc3c2)CCCC4)CC1 the results were HCV NS3 hel inh -9, SUMO HTRF inh 2, IMP-1 inh -1, VIM-2 inh 8.2* and DNA FID counter 3.
Cc1cc(C2C(=O)CC(=O)CC2c2ccccc2)on1 (stereo not given) was read as HCV NS3 hel inh 24, SUMO HTRF inh 3, IMP-1 inh 7.7*, VIM-2 inh 3 and DNA FID counter -24.
For CCN1CCN(CCNC(=O)c2ccc(/C=C3/Sc4ccccc4N(Cc4cccc(Cl)c4)C3=O)cc2)CC1 the results were HCV NS3 hel inh -39, SUMO HTRF inh -1, IMP-1 inh 0, VIM-2 inh 1 and DNA FID counter 39*.
For Cn1cccc1CC(=O)N/N=C/C=C/c1ccco1 the results were HCV NS3 hel inh 18, SUMO HTRF inh 80*, IMP-1 inh -2, VIM-2 inh -6 and DNA FID counter -10.
`O=C(CN1C(=O)/C(=C/c2ccc(F)cc2)SC1=S)NC1C=CS(=O)(=O)C1` (stereo not given) gave HCV NS3 hel inh 19, SUMO HTRF inh 9, IMP-1 inh 4.8*, VIM-2 inh -1 and DNA FID counter -20.
`CCCC(NCC(O)COc1ccc(-c2ccccc2)cc1)c1ccccc1` (stereo not given) gave HCV NS3 hel inh -73, SUMO HTRF inh 6, IMP-1 inh -2, VIM-2 inh 0 and DNA FID counter 41*.
CCc1ccccc1NC(=O)C1(S(=O)(=O)c2ccc(C)cc2)CC1 was read as HCV NS3 hel inh 2, SUMO HTRF inh 2, IMP-1 inh 0, VIM-2 inh -1 and DNA FID counter -23.
COc1cccc(Cn2c(=O)sc3ccccc3c2=O)c1 was read as HCV NS3 hel inh 0, SUMO HTRF inh -4, IMP-1 inh -1, VIM-2 inh 1 and DNA FID counter -7.
For O=C1NC(c2ccc(Cl)c([N+](=O)[O-])c2)Nc2ccccc21 (stereo not given) the results were HCV NS3 hel inh 4, SUMO HTRF inh 6, IMP-1 inh 0, VIM-2 inh 2 and DNA FID counter 1.
Cc1ccc(Sc2oc(/C=N/n3cnnc3)cc2Br)cc1 was read as HCV NS3 hel inh 7, SUMO HTRF inh 18, IMP-1 inh 2, VIM-2 inh -3 and DNA FID counter -6.
CNC[C@@H](C)NC[C@@H](Cc1ccccc1)NCCc1ccccc1 was read as HCV NS3 hel inh -17, SUMO HTRF inh 7, IMP-1 inh 0, VIM-2 inh 12* and DNA FID counter 17.
Screening O=C(NNc1nc2ccccc2s1)Nc1ccc(F)cc1 returned HCV NS3 hel inh -7, SUMO HTRF inh 1, IMP-1 inh -2, VIM-2 inh -2 and DNA FID counter 2.
Screening Cc1ccc(-c2n[nH]c(=S)n2C)cc1 returned HCV NS3 hel inh 16, SUMO HTRF inh 18, IMP-1 inh 0, VIM-2 inh 6 and DNA FID counter -3.
CCCc1cc(=O)oc2cc(OCC(=O)NCc3ccccn3)ccc12 was read as HCV NS3 hel inh 12, SUMO HTRF inh 18, IMP-1 inh -5, VIM-2 inh 1 and DNA FID counter -40.
For O=C(CSc1nc2ccccc2n1CCc1ccccc1)c1ccc(O)c(O)c1 the results were HCV NS3 hel inh 16, SUMO HTRF inh 65*, IMP-1 inh -2, VIM-2 inh -2 and DNA FID counter -12.
`Cc1cc2oc(=O)c(CC(=O)O)c(C)c2c2occ(C(C)(C)C)c12` gave HCV NS3 hel inh 11, SUMO HTRF inh 28, IMP-1 inh 4, VIM-2 inh 11* and DNA FID counter -27.
